Laboratory results taken from ChEMBL document CHEMBL5055627 (J Med Chem, 2021).
Values after ≈ are worked out from the molar mass of the structure shown. Active and inactive are the calls of the source. No cut-off for these calls is given here.

Legend:
[1] = target: T1, Proteasome Macropain subunit MB1 (Homo sapiens, UniProt P28074); assay: Inhibition of human 20S constitutive proteasome beta-5c subunit using Suc-LLVY-AMC as substrate measured over 1.5 to 2 hrs by plate reader assay
T1 sequence (P28074 whole entry): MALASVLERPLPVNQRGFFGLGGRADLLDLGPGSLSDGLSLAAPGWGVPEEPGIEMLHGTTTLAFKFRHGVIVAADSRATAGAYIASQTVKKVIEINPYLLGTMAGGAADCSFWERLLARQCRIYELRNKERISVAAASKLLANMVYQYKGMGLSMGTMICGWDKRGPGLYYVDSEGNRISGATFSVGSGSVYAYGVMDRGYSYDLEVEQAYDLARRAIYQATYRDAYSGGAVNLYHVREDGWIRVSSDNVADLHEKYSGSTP
How it was run: (§1)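 Human c-20S (from red blood cells; β5c 0.2 nM final) or i-20S (from PBMC; β5i 0.4 nM final), activated with 0.02% SDS. Buffer 20 mM HEPES, 0.5 mM EDTA, pH 7.5; 3-fold compound series from 100 μM.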

[2] = target: T2, 20S immunoproteasome beta-2i subunit (Homo sapiens, UniProt P40306); assay: Inhibition of human 20S immunoproteasome beta-2i subunit at 100 uM using Z-VLR-AMC as substrate measured over 1.5 to 2 hrs by plate reader assay relative to control; conditions: probe Z-VLR-AMC, time 1.5-2 hrs
T2 sequence (P40306 whole entry): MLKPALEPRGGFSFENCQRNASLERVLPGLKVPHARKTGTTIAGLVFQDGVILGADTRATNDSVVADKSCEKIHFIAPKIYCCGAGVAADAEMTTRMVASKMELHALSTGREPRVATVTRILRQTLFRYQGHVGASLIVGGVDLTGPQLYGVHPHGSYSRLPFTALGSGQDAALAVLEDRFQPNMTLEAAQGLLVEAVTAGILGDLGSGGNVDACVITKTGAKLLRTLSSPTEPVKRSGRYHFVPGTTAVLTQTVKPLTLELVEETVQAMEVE
How it was run: (§2)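 Human c-20S β2c or i-20S β2i, activated with 6 nM PA28α, with 50 μM Z-VLR-AMC in 20 mM HEPES, 0.5 mM EDTA, pH 7.5. Compounds in 3-fold series from 100 μM.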

[3] = target: T3, Proteasome subunit beta type-8 (Homo sapiens, UniProt P28062); assay: Inhibition of human 20S immunoproteasome beta-5i subunit using Suc-LLVY-AMC as substrate measured over 1.5 to 2 hrs by plate reader assay; how it was run: as §1
T3 sequence (P28062 whole entry): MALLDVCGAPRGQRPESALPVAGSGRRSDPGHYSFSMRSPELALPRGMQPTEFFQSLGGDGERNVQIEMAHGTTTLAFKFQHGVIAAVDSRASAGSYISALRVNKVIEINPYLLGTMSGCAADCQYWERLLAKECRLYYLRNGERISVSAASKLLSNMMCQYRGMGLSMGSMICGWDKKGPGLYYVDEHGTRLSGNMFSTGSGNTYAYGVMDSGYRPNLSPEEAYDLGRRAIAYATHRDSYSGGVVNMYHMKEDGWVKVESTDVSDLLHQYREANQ

[4] = target: T4, 20S immunoproteasome beta-1i subunit (Homo sapiens, UniProt P28065); assay: Inhibition of human 20S immunoproteasome beta-1i subunit at 100 uM using Z-LLE-AMC as substrate measured over 1.5 to 2 hrs by plate reader assay relative to control; conditions: probe Z-LLE-AMC, time 1.5-2 hrs
T4 sequence (P28065 whole entry): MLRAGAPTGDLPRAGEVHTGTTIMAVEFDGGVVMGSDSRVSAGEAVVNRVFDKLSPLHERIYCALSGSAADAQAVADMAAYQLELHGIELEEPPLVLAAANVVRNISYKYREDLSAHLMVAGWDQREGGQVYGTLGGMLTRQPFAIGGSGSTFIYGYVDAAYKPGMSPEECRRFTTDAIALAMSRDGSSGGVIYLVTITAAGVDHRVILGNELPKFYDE
How it was run: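 Human c-20S β1c or i-20S β1i, activated with 0.02% SDS, with 50 μM Z-LLE-AMC in 20 mM HEPES, 0.5 mM EDTA, pH 7.5. AMC fluorescence (ex 360/em 460 nm) recorded over 1.5–2 h.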

[5] = Permeability of compound by PAMPA; type: ADME
[6] = Stability of mouse liver microsomes assessed as intrinsic clearance at 1 uM measured upto 30 mins in presence of NADPH generating system by LC/MS-MS analysis; type: ADME, Microsome; conditions: 0.5 h
How it was run: (§3)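 Compound at 1 μM with human or mouse liver microsomes (0.2 mg protein/mL) in phosphate buffer pH 7.4, started with NADPH-generating system; 1% organic solvent. Incubated at 37 °C for 0, 15 and 30 min in duplicate, quenched with acetonitrile plus internal standard, analysed by LC/MS-MS. CLint = first-order k divided by protein concentration.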

[7] = tested on: HepG2; assay: Cytotoxicity against human HepG2 cells assessed as cell viability at 30 uM incubated for 72 hrs relative to control; type: cell-based; conditions: hepg2, 72 h
How it was run: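 HepG2 cells exposed to 30 μM compound for 72 h, then viability assessed.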

[8] = tested on: Mycobacterium tuberculosis; assay: Inhibition of intracellular 20S proteasome activity in Mycobacterium tuberculosis MHD1441 expressing Pup-GFP assessed as Pup-GFP accumulation measured after 4 days by fluorescence assay; type: cell-based; conditions: dose 0.1-33 µM, time 4.0 day
How it was run: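 Mtb H37Rv carrying pSCK1 (produces Pup-GFP), adjusted to OD 0.05 in 7H9. Compounds at 33, 11, 3.7, 1.2, 0.4 and 0.1 μM final, incubated 4 d at 37 °C. OD580 and fluorescence (ex 495/em 510 nm) read; RFU normalised to OD, then expressed as fold of DMSO control; ≥3 independent experiments.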

[9] = Stability in human plasma assessed as parent compound remaining incubated for 2 hrs by UPLC/MS analysis; type: ADME, cell-free; conditions: read-out: Stability
[10] = Stability of human liver microsomes assessed as intrinsic clearance at 1 uM measured upto 30 mins in presence of NADPH generating system by LC/MS-MS analysis; type: ADME, Microsome; conditions: 0.5 h; how it was run: as §3
[11] = Kinetic solubility of compound in PBS at pH 6.8 incubated for 24 hrs by UPLC/MS analysis; type: physicochemical; conditions: read-out: Kinetic_solubility
[12] = tested on: Mycobacterium tuberculosis; assay: Inhibition of Mycobacterium tuberculosis 20S proteasome expressed in Escherichia coli BL21(DE3) at 10 to 30 nM using Suc-LLVY-AMC as substrate by plate reader assay; conditions: dose 10-30 nM, TDE = time-dependent effect
[13] = Inhibition of Mycobacterium tuberculosis 20S proteasome expressed in Escherichia coli BL21(DE3) using Suc-LLVY-AMC as substrate by plate reader assay
[14] = tested on: Mycobacterium tuberculosis; assay: Inhibition of intracellular 20S proteasome activity in Mycobacterium tuberculosis assessed as accumulation of pupylated protein incubated for 48 hrs; type: cell-based; conditions: dose 1-10 µM
How it was run: (§4)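 Mtb CDC1551 dop::MycoMarT7 expressing Pup-GGE (no depupylation) treated 48 h with compound at 1, 3 or 10 μM, or carfilzomib at 50 μM. Pupylated proteins detected by anti-Pup immunoblot, with anti-PrcB as loading control.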

[15] = tested on: Mycobacterium tuberculosis; assay: Inhibition of Mycobacterium tuberculosis 20S proteasome expressed in Escherichia coli BL21(DE3) assessed as half life using Suc-LLVY-AMC as substrate by plate reader assay
[16] = tested on: Mycobacterium tuberculosis; assay: Bactericidal activity against Mycobacterium tuberculosis under nitrosative stress condition; type: functional, organism-based
How it was run: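 Non-replicating Mtb Erdman held in Sauton's medium with 0.5 mM NaNO₂ at pH 5.5 to generate NO; killing measured as reported previously.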

[17] = tested on: Mycobacterium tuberculosis; assay: Inhibition of intracellular 20S proteasome activity in Mycobacterium tuberculosis assessed as accumulation of pupylated protein at 50 uM incubated for 48 hrs; type: cell-based; how it was run: as §4
[18] = target: T5, Proteasome subunit beta type-10 (Homo sapiens, UniProt P40306); assay: Inhibition of human 20S immunoproteasome beta-2i subunit using Z-VLR-AMC as substrate measured over 1.5 to 2 hrs by plate reader assay; how it was run: as §2
T5 sequence (P40306 whole entry): T2 sequence (P40306 whole entry)

Row | Compound | IC50 [1] | inhibition at 100 µM [2] | IC50 [3] | inhibition at 100 µM [4] | also measured
1 | CC(=O)N[C@H]1Cc2cccc(c2)Oc2ccc(cc2)C[C@@H](C(=O)NCc2ccccc2F)NC(=O)[C@H](CC(=O)N2CCC[C@@H]2c2ccccc2)NC1=O | > 100 µM | < 50% | > 100 µM | < 50% | –
2 | O=C1CCc2cccc(c2)OCCCC[C@@H](C(=O)NCc2ccccc2F)NC(=O)[C@H](CCN2CCC[C@@H]2c2ccccc2)N1 | 86.2 µM | – | 47.3 µM | – | –
3 | O=C1CCCCCCCCOC[C@@H](C(=O)NCc2ccccc2F)NC(=O)[C@H](CC(=O)N2CCC[C@@H]2c2ccccc2)N1 | > 100 µM | < 50% | > 100 µM | < 50% | permeability [5]: 26 ×10⁻⁶ cm/s; CLH [6]: > 768 µL/min/mg; Activity [7]: 91%; inhibition [8]: Dose-dependent effect; remaining at 2 h [9]: 86%; CLH [10]: > 768 µL/min/mg
4 | O=C1CCc2cccc(c2)OCCCC[C@@H](C(=O)NCc2ccccc2F)NC(=O)[C@H](CC(=O)N2CCC[C@@H]2c2ccccc2)N1 | > 100 µM | < 50% | > 100 µM | < 50% | permeability [5]: 20.6 ×10⁻⁶ cm/s; CLH [6]: > 768 µL/min/mg; Activity [7]: 102%; inhibition [8]: Dose-dependent effect; remaining at 2 h [9]: 97%; solubility kinetic at 24 h [11]: 33 µg/mL (≈ 52.5 µM); CLH [10]: > 768 µL/min/mg
5 | O=C1CCc2cccc(c2)OCCCC[C@@H](C(=O)NCc2ccccc2F)NC(=O)[C@H](CC(=O)N2CCC[C@H]2C2CC2)N1 | 1.5 µM | < 50% | 0.87 µM | < 50% | –
6 | O=C1CCCCCCCCOC[C@@H](C(=O)NCc2cccc3ccccc23)NC(=O)[C@H](CC(=O)N2CCCC2)N1 | > 100 µM | < 50% | > 100 µM | < 50% | –
7 | O=C1CCCCCCCCC[C@@H](C(=O)NCc2cccc3ccccc23)NC(=O)[C@H](CC(=O)N2CCCC2)N1 | > 100 µM | < 50% | > 100 µM | < 50% | –
8 | O=C1CCc2cccc(c2)Oc2ccc(cc2)C[C@@H](C(=O)NCc2ccccc2F)NC(=O)[C@H](CC(=O)N2CCC[C@@H]2c2ccccc2)N1 | > 100 µM | < 50% | > 100 µM | < 50% | permeability [5]: 22.7 ×10⁻⁶ cm/s; CLH [6]: > 768 µL/min/mg; Activity [7]: 98%; inhibition [8]: Dose-dependent effect; remaining at 2 h [9]: 94%; solubility kinetic at 24 h [11]: 1.4 µg/mL (≈ 2.11 µM); inhibition [12]: Tde; Ki [13]: 0.0121 µM; CLH [10]: > 768 µL/min/mg; inhibition [14]: Dose-dependent effect; T1/2 [15]: 16.5 min; Activity [16]: Dose-dependent effect
9 | CC(C)C[C@H](NC(=O)[C@H](CCc1ccccc1)NC(=O)CN1CCOCC1)C(=O)N[C@@H](Cc1ccccc1)C(=O)N[C@@H](CC(C)C)C(=O)[C@@]1(C)CO1 | – | – | – | – | inhibition [17]: Active
10 | O=C1N[C@@H](CC(=O)N2CCCC2)C(=O)N[C@H](C(=O)NCc2cccc3ccccc23)CCCCCCCCCC1Cc1ccccc1 (stereo partly drawn) | – | < 50% | > 100 µM | < 50% | –
11 | O=C1CCc2cccc(c2)Oc2ccc(cc2)C[C@@H](C(=O)NCc2ccccc2F)NC(=O)[C@H](CC(=O)N2CCCC2)N1 | > 100 µM | < 50% | 21.1 µM | < 50% | –
12 | CCN(CC)C(=O)C[C@H](NC(=O)CCc1ccccc1)C(=O)N[C@@H](Cc1ccc(F)cc1)C(=O)NCc1cccc2ccccc12 | 70 µM | – | 54.7 µM | – | –
13 | O=C1CCCCCCCCCC[C@@H](C(=O)NCc2cccc3ccccc23)NC(=O)[C@H](CC(=O)N2CCCC2)N1 | > 100 µM | < 50% | > 100 µM | < 50% | –
14 | O=C1CCc2cccc(c2)OCCCC[C@@H](C(=O)NCc2ccccc2F)NC(=O)[C@H](CC(=O)N2CCC[C@@H]2C2CC2)N1 | 0.073 µM | < 50% | 0.069 µM | < 50% | IC50 [18]: 44.5 µM
15 | O=C(N[C@H]1Cc2cccc(c2)Oc2ccc(cc2)C[C@@H](C(=O)NCc2ccccc2F)NC(=O)[C@H](CC(=O)N2CCC[C@@H]2c2ccccc2)NC1=O)c1ccccc1 | > 100 µM | < 50% | > 100 µM | < 50% | –
